Source: PubChem (several laboratories)
Many of the other results were omitted from the sample, so hits are more common in it than they were.
GSH fluor = compound fluoresces at 488/530 nm on GSH beads; GSH beads flow cytometry, compound fluorescence 488/530 nm; active compounds read high; fluorescence (KMESF) at 10 µM; actives 0.25% (n = 190,000); in the data active = fluorescence above about 89;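 note: glutathione beads carrying GST-tagged Bcl family fusion proteins plus one bare bead set; values are compound well signal with DMSO vehicle wells as background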
ABCG2 block = human ABCG2 inhibition, ABCB1 as counter-screen. Q9UNQ0. IgMXP3 cells, JC-1 efflux, flow cytometry. inhibition, % at 6.6 µM. actives 0.1% (n = 190,000). AID 1325;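 active = inhibition above 80%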;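 note: 0% = DMSO and 100% = nicardipine control wells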
Target sequence (Q9UNQ0 whole entry, looked up): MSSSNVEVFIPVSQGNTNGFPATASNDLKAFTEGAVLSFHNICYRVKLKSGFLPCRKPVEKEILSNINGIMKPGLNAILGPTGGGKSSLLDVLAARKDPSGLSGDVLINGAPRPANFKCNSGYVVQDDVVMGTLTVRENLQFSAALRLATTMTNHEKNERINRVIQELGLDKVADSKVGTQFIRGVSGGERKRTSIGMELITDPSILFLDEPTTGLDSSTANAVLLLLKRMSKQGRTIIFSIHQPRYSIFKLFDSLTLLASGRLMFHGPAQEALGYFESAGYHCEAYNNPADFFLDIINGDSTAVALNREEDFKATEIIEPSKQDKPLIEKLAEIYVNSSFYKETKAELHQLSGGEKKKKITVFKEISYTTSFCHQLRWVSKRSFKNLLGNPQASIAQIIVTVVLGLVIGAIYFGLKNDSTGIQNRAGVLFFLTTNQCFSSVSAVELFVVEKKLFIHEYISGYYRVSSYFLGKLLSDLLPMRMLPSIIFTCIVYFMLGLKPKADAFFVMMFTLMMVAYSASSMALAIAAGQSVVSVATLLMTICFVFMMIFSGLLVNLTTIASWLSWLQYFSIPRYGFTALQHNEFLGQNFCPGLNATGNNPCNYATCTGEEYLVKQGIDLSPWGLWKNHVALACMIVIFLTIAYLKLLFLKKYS
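Test system: IgMXP3 cells (ABCG2) mixed with DDAO far-red-labelled CCRF-Adr cells (ABCB1). Reagent: JC-1 transporter substrate. Compound dosing: single test compound dose, 6.6 µM final. Times: 10 min compound exposure, 25 °C. Detection: flow cytometry of retained JC-1 fluorescence. Read-out basis: efflux inhibition in percent versus controls. Controls: nicardipine and DMSO wells.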
ABCB1 block = blocks JC-1 efflux by human ABCB1 transporter; CCRF-Adr cells, flow cytometry; inhibition, % at 6.6 µM; actives 0.067% (n = 190,000); AID 1326; in the data active = inhibition above about 40%;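 note: 0% = vehicle and 100% = reference inhibitor; higher value means more JC-1 retained so stronger ABCB1 efflux block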
Avidin fluor = avidin bead compound fluorescence profile; actives 0.38% (n = 220,000); Avidin beads, compound fluorescence 488/530 nm, flow cytometry; active compounds read high; AID 1775; fluorescence (KMESF) at 10 µM; in the data active = fluorescence above about 47
Lmaj promast = Leishmania major promastigote growth inhibition; Leishmania major promastigotes, resazurin fluorescence viability; actives 9% (n = 200,000); inhibition, % at 10 µM;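 note: promastigotes grown with compound for 44 hours at 28 °C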
PKD1 inh = blocks activity of human protein kinase D1 | PKD1 kinase fluorescence polarization assay | inhibition, % (test concentration not listed) | actives 0.056% (n = 200,000) | AID 797
The depositor's hits bear a star; . = not tested or not shown. Cut-off read from the data, not from the text of the source, unless noted: active = inhibition above about 50%; inactive = the rest.

SMILES	GSH fluor	ABCG2 block	ABCB1 block	Avidin fluor	Lmaj promast	PKD1 inh
Cc1ccccc1NC(=S)NCC1CCN(C(C)c2ccccc2)C1 (centres undefined)	15	4	2	5	76*	-2
CC(=O)N1CCN(c2ccccc2NC(=O)Cc2ccc(Cl)cc2)CC1	19	-1	1	6	-2	-3
COc1cccc(C(=O)N2CCN(C(=O)Cc3ccccc3)CC2)c1	22	0	0	54*	-6	-8
O=C1CSc2ccc(C(=O)O)cc2N1	24	1	1	10	-5	0
CN(C)CCCOC(=O)c1ccc(Cl)cc1Cl	11	0	0	31	93*	-2
CCC(C)c1ccccc1NC(=O)CN1CCN(C/C=C/c2ccccc2)CC1 (centres undefined)	5	-1	3	15	96*	-5
COc1ccccc1-c1nnc(NC(=O)CSc2nncn2C)s1	9	6	0	10	-3	-5
COc1ccc(CCN2C(=O)CC(Cc3ccccc3)C2=O)cc1OC (centres undefined)	.	.	.	7	.	.
CN(C)S(=O)(=O)c1ccc(C(=O)Nc2nnc(-c3ccco3)o2)cc1	11	1	0	14	-3	-3
O=C(C1CC(c2ccccc2O)=NO1)N1CCCCC1 (centres undefined)	19	1	0	34	-7	8
COc1ccc(CCNC(=S)Nc2cccc3ccccc23)cc1	11	3	0	10	85*	-5
COC(=O)N/N=C/c1ccc(-c2cccc(Cl)c2)o1	10	41	0	16	61*	-9
CCOC(=O)c1nc(SC)n(C)c1C(=O)OCC	.	.	.	7	.	.
O=C(NCc1ccccc1Cl)c1ccc(S(=O)(=O)Nc2cccc(C(F)(F)F)c2)cc1	5	-5	0	12	61*	-8
OC(CNC1CCCC1)COc1ccc(-c2ccccc2)cc1 (centres undefined)	11	14	1	11	98*	-6
N#Cc1ccccc1OCC(=O)NC(=O)NCc1ccco1	.	.	.	16	.	.
Cc1ccccc1-c1cc(C(=O)Nc2nc3c(s2)CCCC3)c2ccccc2n1	15	1	0	26	65*	-3
CCc1nnc(NC(=O)CSc2nnc(CNc3ccc(C)cc3)n2C)s1	13	1	0	11	-9	-3
O=C(CN1CCN(c2ccc(O)cc2)CC1)Nc1cc(S(=O)(=O)N2CCCCC2)ccc1Cl	10	0	1	11	99*	-5
CC(C)(C)S(=O)(=O)c1cnc(N2CCOCC2)nc1N	.	.	.	7	.	.
C=C(C(=O)c1ccccc1)C(CC(=O)c1ccccc1)c1ccccc1 (centres undefined)	11	1	1	37	82*	6
Clc1cccc(-c2nc(NCc3cccnc3)c3ccccc3n2)c1	20	5	1	11	86*	6
CN1CCN(c2ccc(NC(=O)c3ccc4c(c3)OCO4)cc2)CC1	26	0	-3	16	-2	-15
Cc1nc(SCc2ccccc2)c([N+](=O)[O-])[nH]1	7	25	1	9	54*	-4
CCOC(=O)c1c(C)nc2c3ccccc3ccn12	38	7	-1	6	6	2
CCC(C)c1ccccc1OCCOCCN1CCCC1 (centres undefined)	4	15	-1	13	98*	-4
N#C/C(=C\c1cccn1-c1ccccc1)C(=O)NC1CCCCC1	17	15	2	18	4	-10
O=C(OCCN1C(=O)c2cccc3c(N4CCOCC4)ccc(c23)C1=O)c1ccccc1Cl	10	-9	2	8	86*	-10
